Bioassay records: PubChem BioAssay, several laboratories
Hits are enriched below; roughly 3% of the tested compounds scored in any of these assays.
DDE Tn7 FP inh = inhibitors of Tn7 peptide binding to human fibrin DD(E); P02675; FP displacement of FITC-Tn7 peptide from fibrin DD(E); 0% = median of compound wells per plate; inhibition, % at 8.3 µM; hit rate 0.13% among 370,000;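 active means inhibition above the mean of compounds falling within the control limits plus 3 SD of them, cut at about 14% in these data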;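 further: 0% = plate median of compound wells and 100% = 10 µM Aha-Tn7 peptide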
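Also added: labelled Tn7 tracer, 0.1 µM; Assay system: human fibrin DD(E) protein; Amount: 2 µM fibrin DD(E); Schedule: 10 min compound pre-incubation, 3 h probe incubation at room temperature; Repeats: one replicate per compound; Read-out basis: percent inhibition; Measured by: fluorescence polarization of the labelled Tn7 tracer.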
KLK7 zymogen act = activators of human kallikrein-7 zymogen. activation, % at 7 µM. hit rate 0.9% among 370,000. purified proKLK7, EDANS-DABCYL substrate fluorescence; 100% is mature enzyme control, 0% vehicle;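 active means activation above the mean of all tested compounds plus 3 SD, computed per campaign excluding outliers beyond control limits, cut at about 13% in these data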
NRP1-CendR mod = alters CendR peptide binding to human NRP-1; O14786; FAM-RPARPAR peptide binding to NRP-1, fluorescence polarization; hit rate 0.85% among 360,000; AID 602438; inhibition, % at 25 µM;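 active means inhibition or corrected inhibition above about 18%, plus a signal ratio from 0.5 to 1.5, limit read from the data, passing the limit was not always enough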
PLC-beta3 inh = inhibitors of human phospholipase C beta3; Q01970; Purified PLC-beta3, fluorogenic substrate, fluorescence; inhibition, % at 12.2 µM; hit rate 0.18% among 370,000; AID 720704; in the data active means inhibition above about 11%;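 further: 0% = median of compound wells on plate and 100% = full blocker control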
Tn6 DDE FP = DD(E)-Tn6 binding inhibition, primary FP screen; P02675; Fibrin DD(E) TRITC-Tn6 fluorescence polarization displacement; inhibition, % at 8.3 µM; hit rate 0.21% among 370,000;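 active means inhibition above a per-campaign cutoff: mean of compounds within control limits plus 3 SD, cut at about 15% in these data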;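 further: 0% = median of all compound wells on the plate and 100% = blocking peptide control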
PLC-gamma1 inh = blocks human PLC-gamma1 enzyme activity; P19174; purified PLC-gamma1, fluorogenic substrate, fluorescence; inhibition, % at 12.2 µM; hit rate 0.84% among 370,000; in the data active means inhibition above about 9.5%
DDE Tn6 FP ctr = counter-screen hit for Tn6 peptide-fibrin DD(E) binding disruption. shares compounds with Tn6 DDE FP. TRITC-Tn6 fluorescence polarization displacement; 0% = median of compound wells, not DMSO. inhibition, % at 8.3 µM. hit rate 2% among 680. AID 720621;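 active means inhibition above the mean of test compounds lying between the control limits plus 3 SD of those, cut at about 14% in these data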;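 further: 0% = median of compound wells and 100% = wells with Aha-Tn7 blocking peptide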
Tn6 DDE conf = DD(E)-Tn6 binding inhibition, FP confirmation; shares compounds with Tn6 DDE FP; FP displacement of TRITC-Tn6 peptide from DD(E); 0% = per-plate median of test wells; inhibition, % at 8.3 µM; hit rate 10% among 680; AID 720631;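 active means inhibition above the mean of compounds lying within the control limits plus 3 SD, cut at about 16% in these data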;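 further: 100% = high control wells holding a competing inhibitor peptide at 10 µM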
The depositor's hits bear a star; ! = not confirmed by another sample.

`CCOC(=O)/C(C#N)=C/c1cc2ccccc2nc1N1CCOCC1` gave DDE Tn7 FP inh -4, KLK7 zymogen act 2, NRP1-CendR mod -21, PLC-beta3 inh -14, Tn6 DDE FP -4 and PLC-gamma1 inh -6.
CCC(CNc1cc(OC)cc2cccnc12)NC1CCCCC1 (configuration not stated) was read as DDE Tn7 FP inh 10, KLK7 zymogen act 2, NRP1-CendR mod 8, PLC-beta3 inh -63, Tn6 DDE FP 33*, PLC-gamma1 inh -30, DDE Tn6 FP ctr -1 and Tn6 DDE conf 6.
`C#CCNC(=O)C[C@H]1C[C@@]2(C(=O)OC)C(=C[C@H](C(C)(C)C)O[C@@H]2C)N(Cc2cccc3ccccc23)C1=O` gave DDE Tn7 FP inh 7, KLK7 zymogen act 1, PLC-beta3 inh 1, Tn6 DDE FP 1 and PLC-gamma1 inh -1.
Cn1c(=O)c2cc(NC(=O)NCCc3ccccc3)ccc2n1Cc1ccccc1 was read as DDE Tn7 FP inh -2, KLK7 zymogen act 8, NRP1-CendR mod -16, PLC-beta3 inh -480, Tn6 DDE FP 1 and PLC-gamma1 inh -364.
Screening NS(=O)(=O)c1ccc(NC(=O)CSc2nc3ccccc3c(=O)n2-c2ccc(Br)cc2)cc1 returned DDE Tn7 FP inh -3, KLK7 zymogen act 0, PLC-beta3 inh 0, Tn6 DDE FP 27*, PLC-gamma1 inh 1, DDE Tn6 FP ctr 1 and Tn6 DDE conf 8.
Cc1cc(C)c(S(=O)(=O)NCCn2c(C)cc3ccccc32)c(C)c1 was read as DDE Tn7 FP inh -8, KLK7 zymogen act 0, NRP1-CendR mod -3, PLC-beta3 inh -25, Tn6 DDE FP 56*, PLC-gamma1 inh -20, DDE Tn6 FP ctr -4 and Tn6 DDE conf 23*.
`COc1ccccc1C(=O)Nc1nnc(-c2ccccc2)s1` gave DDE Tn7 FP inh 3, KLK7 zymogen act 0, NRP1-CendR mod -8, PLC-beta3 inh -22, Tn6 DDE FP 4 and PLC-gamma1 inh -8.
`Cc1ccccc1N1CCN(S(=O)(=O)c2ccc3c(c2)oc(=O)n3C)CC1` gave DDE Tn7 FP inh -5, KLK7 zymogen act 0, PLC-beta3 inh 1, Tn6 DDE FP -11 and PLC-gamma1 inh -2.
For CCOC(=O)/C(C#N)=C1\C=CN(C)C(C)=N1 the results were DDE Tn7 FP inh 8, KLK7 zymogen act 0, NRP1-CendR mod 0, PLC-beta3 inh 2, Tn6 DDE FP 4 and PLC-gamma1 inh 5.
Cc1ccc(CN2CCCCC(NC(=O)c3cccc([N+](=O)[O-])c3)C2=O)cc1 (configuration not stated) was read as DDE Tn7 FP inh 2, KLK7 zymogen act 0, PLC-beta3 inh -4, Tn6 DDE FP 0 and PLC-gamma1 inh -3.
Screening CCC(Sc1nc2ncccc2[nH]1)C(=O)NC1CCCC1 (configuration not stated) returned DDE Tn7 FP inh -1, KLK7 zymogen act 0, NRP1-CendR mod -9, PLC-beta3 inh -1, Tn6 DDE FP 18*, PLC-gamma1 inh 3, DDE Tn6 FP ctr 0 and Tn6 DDE conf -1.
`Cc1c(C(=O)c2no[n+]([O-])c2C(=O)c2cnn(C)c2C)cnn1C` gave DDE Tn7 FP inh -12, KLK7 zymogen act 0, NRP1-CendR mod 8, PLC-beta3 inh -1, Tn6 DDE FP 16*, PLC-gamma1 inh 2, DDE Tn6 FP ctr -11 and Tn6 DDE conf 2.
For CC(=O)c1ccc(N2CCN(CN3C(=O)CC4(CCCC4)C3=O)CC2)c(F)c1 the results were DDE Tn7 FP inh -10, KLK7 zymogen act 0, NRP1-CendR mod -2, PLC-beta3 inh 0, Tn6 DDE FP 70*, PLC-gamma1 inh 3, DDE Tn6 FP ctr 8 and Tn6 DDE conf 2.
Screening CCN1C=C(Cc2ccc(F)cc2)C2=C(C1)C(c1ccc(F)cc1)C(C#N)=C(N)O2 (configuration not stated) returned DDE Tn7 FP inh 8, KLK7 zymogen act -1, NRP1-CendR mod -7, PLC-beta3 inh -30, Tn6 DDE FP 18*, PLC-gamma1 inh -28, DDE Tn6 FP ctr 9 and Tn6 DDE conf 9.
`O=S(=O)(c1ccc(Cl)cc1)N1CCC2(CC1)OCCO2` gave DDE Tn7 FP inh 8, KLK7 zymogen act 0, NRP1-CendR mod 3, PLC-beta3 inh -4, Tn6 DDE FP -2 and PLC-gamma1 inh 7.
`COC(=O)[C@H](C(C)C)N(CCCc1cn(CC2CCCCC2)nn1)S(=O)(=O)c1ccccc1Br` gave DDE Tn7 FP inh 2, KLK7 zymogen act 1, PLC-beta3 inh -1, Tn6 DDE FP -1 and PLC-gamma1 inh 0.
Screening Cc1cc(C)c2c(N)c(C(=O)Nc3ccccc3Cl)sc2n1 returned DDE Tn7 FP inh 6, KLK7 zymogen act 0, NRP1-CendR mod -5, PLC-beta3 inh -261, Tn6 DDE FP 18*, PLC-gamma1 inh -191, DDE Tn6 FP ctr -5 and Tn6 DDE conf -6.
For CCOC(=O)C1(C)C=C(Nc2ccc(O)cc2)C(=O)N1c1ccc(O)cc1 (configuration not stated) the results were DDE Tn7 FP inh 3, KLK7 zymogen act 0, NRP1-CendR mod 12, PLC-beta3 inh -54, Tn6 DDE FP 24*, PLC-gamma1 inh -40, DDE Tn6 FP ctr -1 and Tn6 DDE conf -15.
For C=CCN=C1NC(CCc2ccccc2)C(C(=O)OC)=C(C)N1Cc1cccc(C(F)(F)F)c1 (configuration not stated) the results were DDE Tn7 FP inh 5, KLK7 zymogen act 1, PLC-beta3 inh -7, Tn6 DDE FP -1 and PLC-gamma1 inh -6.
For CCC(c1nnnn1-c1ccc2c(c1)OCCO2)N1CCN(c2ncccc2C(F)(F)F)CC1 (configuration not stated) the results were DDE Tn7 FP inh -6, KLK7 zymogen act 0, NRP1-CendR mod 1, PLC-beta3 inh -1, Tn6 DDE FP 15*!, PLC-gamma1 inh -3, DDE Tn6 FP ctr 2 and Tn6 DDE conf -2.
For CC(=O)N1CCN=C1SCc1ccc(Br)cc1 the results were DDE Tn7 FP inh 8, KLK7 zymogen act 0, NRP1-CendR mod 8, PLC-beta3 inh -1, Tn6 DDE FP 20*, PLC-gamma1 inh 3, DDE Tn6 FP ctr 3 and Tn6 DDE conf 2.
